Results published in ChEMBL document CHEMBL3621107, “Ring fusion strategy for synthesis and lead optimization of sulfur-substituted anthra[1,2-c][1,2,5]thiadiazole-6,11-dione derivatives as promising scaffold of antitumor agents” (Eur J Med Chem, 2015).

Experiments:
M14 = experiment: Cytotoxicity against human M14 cells assessed as cell growth at 10 uM after 48 hrs by SRB assay relative to control; type: functional; settings: M14, 48 h, read-out: Activity
In short: (§1)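 First-stage NCI-60 screen by the NCI Developmental Therapeutics Program. Each compound was tested once at a single concentration of 10 μM against the 60-cell-line panel. Growth percentage was reported for each cell line.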

MDA-MB-435 = experiment: Cytotoxicity against human MDA-MB-435 cells assessed as cell growth at 10 uM after 48 hrs by SRB assay relative to control; type: functional; settings: MDA-MB-435, 48 h, read-out: Activity
In short: (§2)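 First-stage NCI DTP one-dose screen against the 60 human tumour cell line panel. Compounds were tested at a single 10 μM level, and results are given as growth percentage.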

SK-MEL-2 = experiment: Cytotoxicity against human SK-MEL-2 cells assessed as cell growth at 10 uM after 48 hrs by SRB assay relative to control; type: functional; settings: SK-MEL-2, 48 h, read-out: Activity; in short: as §2
UACC-257 = experiment: Cytotoxicity against human UACC257 cells assessed as cell growth at 10 uM after 48 hrs by SRB assay relative to control; type: functional; settings: UACC-257, 48 h, read-out: Activity
In short: (§3)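 NCI-60 one-dose screen run by NCI DTP: each cell line exposed to a single 10 µM dose, and percentage growth recorded against untreated growth.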

NCI/ADR-RES = experiment: Cytotoxicity against human NCI/ADR-RES cells assessed as cell growth at 10 uM after 48 hrs by SRB assay relative to control; type: functional; settings: read-out: Activity; in short: as §2
SK-OV-3 = experiment: Cytotoxicity against human SKOV3 cells assessed as cell growth at 10 uM after 48 hrs by SRB assay relative to control; type: functional; settings: SK-OV-3, 48 h, read-out: Activity; in short: as §2
786-0 = experiment: Cytotoxicity against human 786-0 cells assessed as cell growth at 10 uM after 48 hrs by SRB assay relative to control; type: functional; settings: 786-0, 48 h, read-out: Activity; in short: as §1
A498 = experiment: Cytotoxicity against human A498 cells assessed as cell growth at 10 uM after 48 hrs by SRB assay relative to control; type: functional; settings: A498, 48 h, read-out: Activity; in short: as §1
PC-3 [1] = experiment: Cytotoxicity against human PC3 cells assessed as cell growth at 10 uM after 48 hrs by SRB assay relative to control; type: functional; settings: PC-3, 48 h, read-out: Activity; in short: as §2
MDA-MB-231 = experiment: Cytotoxicity against human MDA-MB-231 cells assessed as cell growth at 10 uM after 48 hrs by SRB assay relative to control; type: functional; settings: MDA-MB-231, 48 h, read-out: Activity; in short: as §2
[2] = Cytotoxicity against human Hs578T cells assessed as cell growth at 10 uM after 48 hrs by SRB assay relative to control; type: functional; settings: Hs-578T, read-out: Activity; in short: as §1
T47D = experiment: Cytotoxicity against human T47D cells assessed as cell growth at 10 uM after 48 hrs by SRB assay relative to control; type: functional; settings: read-out: Activity; in short: as §3
MDA-MB-468 = experiment: Cytotoxicity against human MDA-MB-468 cells assessed as cell growth at 10 uM after 48 hrs by SRB assay relative to control; type: functional; settings: MDA-MB-468, 48 h, read-out: Activity; in short: as §2
PC-3 [3] = experiment: Cytotoxicity against human PC3 cells after 48 hrs by SRB assay; type: functional, cell-based; settings: PC-3, 48 h
In short: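 Second-stage NCI-60 panel run by the NCI Developmental Therapeutics Program, covering nine tumour subpanels. Five concentrations were tested: 0.01, 0.1, 1, 10 and 100 μM. Percentage growth at each level was plotted against log10 drug concentration. GI50, TGI and LC50 were read from these dose-response curves. Subpanel MID values were divided into the full-panel MID to give selectivity ratios.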

DU-145 = experiment: Cytotoxicity against human DU145 cells after 72 hrs by MTT assay; type: functional, cell-based; settings: DU-145, 72 h
In short: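 DU-145 cells grown in RPMI-1640 with 5% heat-inactivated fetal calf serum at 37 °C, 5% CO2. About 2×10^3 cells per well were seeded and incubated for 24 h. Compounds were dissolved in DMSO freshly and diluted into medium (vehicle 0.1% DMSO), then cells were exposed for 72 h. MTT was added for 3 h at 37 °C and absorbance read at 570 nm.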

HL-60(TB) = experiment: Cytotoxicity against human HL-60(TB) cells assessed as cell growth at 10 uM after 48 hrs by SRB assay relative to control; type: functional; settings: HL-60, 48 h, read-out: Activity
In short: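 NCI Developmental Therapeutics Program 60-cell-line screen, first stage: a single dose of 10 μM against the panel, reported as percentage growth.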

MOLT-4 = experiment: Cytotoxicity against human MOLT4 cells assessed as cell growth at 10 uM after 48 hrs by SRB assay relative to control; type: functional; settings: MOLT-4, 48 h, read-out: Activity; in short: as §2
A549 = experiment: Cytotoxicity against human A549 cells assessed as cell growth at 10 uM after 48 hrs by SRB assay relative to control; type: functional; settings: A549, 48 h, read-out: Activity; in short: as §1
[4] = Cytotoxicity against human EKVX cells assessed as cell growth at 10 uM after 48 hrs by SRB assay relative to control; type: functional; settings: read-out: Activity; in short: as §1
HOP-62 = experiment: Cytotoxicity against human HOP62 cells assessed as cell growth at 10 uM after 48 hrs by SRB assay relative to control; type: functional; settings: HOP-62, 48 h, read-out: Activity; in short: as §1
NCI-H226 = experiment: Cytotoxicity against human NCI-H226 cells assessed as cell growth at 10 uM after 48 hrs by SRB assay relative to control; type: functional; settings: NCI-H226, 48 h, read-out: Activity; in short: as §2
NCI-H522 = experiment: Cytotoxicity against human NCI-H522 cells assessed as cell growth at 10 uM after 48 hrs by SRB assay relative to control; type: functional; settings: NCI-H522, 48 h, read-out: Activity; in short: as §2
HCT-15 = experiment: Cytotoxicity against human HCT15 cells assessed as cell growth at 10 uM after 48 hrs by SRB assay relative to control; type: functional; settings: HCT-15, 48 h, read-out: Activity; in short: as §1
KM12 = experiment: Cytotoxicity against human KM12 cells assessed as cell growth at 10 uM after 48 hrs by SRB assay relative to control; type: functional; settings: KM12, 48 h, read-out: Activity; in short: as §1
SF-295 = experiment: Cytotoxicity against human SF295 cells assessed as cell growth at 10 uM after 48 hrs by SRB assay relative to control; type: functional; settings: SF-295, 48 h, read-out: Activity; in short: as §2
SF-539 = experiment: Cytotoxicity against human SF539 cells assessed as cell growth at 10 uM after 48 hrs by SRB assay relative to control; type: functional; settings: SF-539, 48 h, read-out: Activity; in short: as §2
SNB-19 = experiment: Cytotoxicity against human SNB19 cells assessed as cell growth at 10 uM after 48 hrs by SRB assay relative to control; type: functional; settings: SNB-19, 48 h, read-out: Activity; in short: as §3
OVCAR-5 = experiment: Cytotoxicity against human OVCAR5 cells assessed as cell growth at 10 uM after 48 hrs by SRB assay relative to control; type: functional; settings: OVCAR-5, 48 h, read-out: Activity; in short: as §2
ACHN = experiment: Cytotoxicity against human ACHN cells assessed as cell growth at 10 uM after 48 hrs by SRB assay relative to control; type: functional; settings: read-out: Activity; in short: as §1

SMILES	growth at 10 µM (M14) [%]	growth at 10 µM (MDA-MB-435) [%]	growth at 10 µM (SK-MEL-2) [%]	growth at 10 µM (UACC-257) [%]	growth at 10 µM (NCI/ADR-RES) [%]	growth at 10 µM (SK-OV-3) [%]	growth at 10 µM (786-0) [%]	growth at 10 µM (A498) [%]	growth at 10 µM (MDA-MB-231) [%]	growth at 10 µM [2] [%]	growth at 10 µM (T47D) [%]	growth at 10 µM (MDA-MB-468) [%]	IC50 (PC-3 [3]) [µM]	IC50 (DU-145) [µM]	growth at 10 µM (HL-60(TB)) [%]	growth at 10 µM (MOLT-4) [%]	growth at 10 µM (A549) [%]	growth at 10 µM [4] [%]	growth at 10 µM (HOP-62) [%]	growth at 10 µM (NCI-H226) [%]	further results
O=C1c2ccccc2C(=O)c2c1cc(Sc1ccc(Cl)cc1)c1nsnc21	105	107	109	95.5	102	109	109	93	89	103	85	46.1	> 15	> 15	87.3	59.2	104	94.8	102	104	growth at 10 µM (PC-3 [1]): 86.9%; growth at 10 µM (NCI-H522): 93.4%; growth at 10 µM (HCT-15): 98.1%; growth at 10 µM (KM12): 102%; growth at 10 µM (SF-295): 97.3%; growth at 10 µM (SF-539): 107%; growth at 10 µM (SNB-19): 105%
O=C1c2ccccc2C(=O)c2c1cc(Sc1ccc(F)cc1F)c1nsnc21	53.8	-85.3	51.8	43.9	-26.2	92.6	3.74	50.8	-9.73	50.1	-28.6	-87	14.8	9.12	-37.7	-41.6	112	98.1	58.5	88.8	growth at 10 µM (OVCAR-5): 110%; growth at 10 µM (ACHN): 34.9%; growth at 10 µM (PC-3 [1]): -9.72%; growth at 10 µM (NCI-H522): 61.1%; growth at 10 µM (HCT-15): 45.8%; growth at 10 µM (KM12): 51.8%; growth at 10 µM (SF-295): 68.8%; growth at 10 µM (SF-539): 58.8%; growth at 10 µM (SNB-19): 87.3%
O=C1c2ccccc2C(=O)c2c1cc(Sc1cc(Cl)ccc1Cl)c1nsnc21	99	106	101	119	83.1	84.1	67.5	87.7	82.4	72.5	63.4	90.7	> 15	> 15	72.7	1.27	103	109	63.2	112	growth at 10 µM (OVCAR-5): 109%; growth at 10 µM (ACHN): 88.5%; growth at 10 µM (PC-3 [1]): 80.6%; growth at 10 µM (NCI-H522): 91.3%; growth at 10 µM (HCT-15): 92.8%; growth at 10 µM (KM12): 101%; growth at 10 µM (SF-295): 78.9%; growth at 10 µM (SF-539): 88.7%; growth at 10 µM (SNB-19): 84.4%
O=C1c2ccccc2C(=O)c2c1cc(SCc1ccccc1)c1nsnc21	86.5	-48.3	-3.95	58.9	62.3	80.3	92.6	88.6	-13.4	60	-46.1	-85.3	> 15	6.35	70.3	-21	102	95	83.7	101	growth at 10 µM (PC-3 [1]): 38.4%; growth at 10 µM (NCI-H522): 78.9%; growth at 10 µM (HCT-15): 54.7%; growth at 10 µM (KM12): 103%; growth at 10 µM (SF-295): 91.6%; growth at 10 µM (SF-539): 68.3%; growth at 10 µM (SNB-19): 94.3%
O=C1c2ccccc2C(=O)c2c1ccc1nsnc21	74.5	-87.9	-73.2	-83.1	-2.53	101	-26	130	-17.3	7.4	-45.5	-73.2	2.5	7.41	-21.8	-40.1	104	103	-100	97.8	growth at 10 µM (OVCAR-5): -20.1%; growth at 10 µM (ACHN): -94.3%; growth at 10 µM (HCT-15): 1.48%; growth at 10 µM (KM12): 98.6%; growth at 10 µM (SF-295): 126%; growth at 10 µM (SF-539): -47.1%; growth at 10 µM (SNB-19): 79%
